# Experimental data from the array DNA melting data of Ke et al. (doi:10.1101/2024.01.08.574731).
# How the values were obtained:
# [1] = folding enthalpy; higher = less favourable; fluorescence melt of hairpins on a sequencing array, two-state fit; conditions: sodium 0.088 M
# Outline: (§1)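 Library hairpins on a sequenced MiSeq flow cell carried annealed Cy3 and quencher oligos, and their Cy3 fluorescence was imaged in 50 mM Na-HEPES pH 8.0 with 25 mM NaCl, in 2.5 °C steps up to 60 °C. Signals were normalised to Cy3 before quenching and to control constructs. Melting temperature and folding enthalpy were obtained from bootstrapped two-state fits, combined by inverse-variance weighting across four replicates, and the fitted temperatures were then raised by 9.35 °C to match UV melts.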
# [2] = melting temperature; fluorescence melt of hairpins on a sequencing array, two-state fit, raised by 9.35 °C to match UV melts; conditions: sodium 0.088 M
# Outline: as §1
Sequence,folding enthalpy [1],Tm [2]
GAGAACGAAAGTTGGCTC ((((((....)))..))),-19.1 kcal/mol,30.6 °C
GAGAACGAAAGTTGTCTC ((((((....)))..))),-27.2 kcal/mol,43.5 °C
GAGAACGCGAAAGCGCTC (((..(((....)))))),-12.2 kcal/mol,39 °C
GAGAACGGAAACGTTTTC ((.((((....)))).)),-25.3 kcal/mol,41.3 °C
GAGAAGACGAAAGTCCTC (((..(((....)))))),-13.2 kcal/mol,31.4 °C
GAGAAGCGAAAGCTCCTC (((.(((....))).))),-21.7 kcal/mol,45.1 °C
GAGAAGGAAACTTCTC ((((((....)))))),-23.3 kcal/mol,48.3 °C
GAGAAGGGAAACCCTCTC ((((.((....)).)))),-22.8 kcal/mol,35.6 °C
GAGAAGGGAAACCTTTTC ((.((((....)))).)),-28.4 kcal/mol,28.8 °C
GAGAATGCGAAAGCACTC (((..(((....)))))),-9.82 kcal/mol,32 °C
GAGACAGGAAACCGTCTC (((((.(....).))))),-29.2 kcal/mol,46.3 °C
GAGACAGGAAACTGTTTC ((.((((....)))).)),-29.1 kcal/mol,37.9 °C
GAGACCGAAAGGTCCCTC ((((((....)))..))),-11.1 kcal/mol,44.6 °C
GAGACCGAAAGGTGCCTC ((((((....)))..))),-12.7 kcal/mol,31.1 °C
GAGACGGAAACGTCTC ((((((....)))))),-39.8 kcal/mol,63.3 °C
GAGACGGGAAACCATCTC ((((.((....)).)))),-24.5 kcal/mol,36.8 °C
GAGAGACGAAAGTCGCTC (((.(((....))).))),-32.3 kcal/mol,60.5 °C
GAGAGAGGAAACTCTCTC (((((((....))))))),-35.4 kcal/mol,57.9 °C
GAGAGCGAAAGCTACCTC ((((((....)))..))),-10.4 kcal/mol,30.1 °C
GAGAGCGAAAGCTCCCTC ((((((....)))..))),-10.3 kcal/mol,44 °C
GAGAGCGAAAGCTGCTC ((((((....))).))),-14 kcal/mol,47 °C
GAGAGCGAAAGCTTGCTC ((((((....)))..))),-10.4 kcal/mol,35.5 °C
GAGAGGGGAAACCTTCTC ((((.((....)).)))),-27.4 kcal/mol,40.3 °C

Sequence,folding enthalpy [1],Tm [2]
GAGAGTCCGAAAGGACTC (((..(((....)))))),-8.55 kcal/mol,60.4 °C
GAGAGTGAAAACTCTC ((((((....)))))),-32.1 kcal/mol,53.9 °C
GAGAGTGGAAACATTCTC ((((.((....)).)))),-32.6 kcal/mol,38.5 °C
GAGAGTGGAAACGTTCTC ((((..(....)..)))),-14.4 kcal/mol,33.9 °C
GAGATAGGAAACTGTCTC ((((.((....)).)))),-29.5 kcal/mol,41.3 °C
GAGATCCGAAAGGACCTC (((.(((....))).))),-28.4 kcal/mol,47.1 °C
GAGATCGCGAAAGCGCTC (((..(((....)))))),-8.57 kcal/mol,33.6 °C
GAGATCGGAAACAATCTC (((((.(....).))))),-15.3 kcal/mol,32.5 °C
GAGATGGGAAACCATCTC (((((((....))))))),-39.2 kcal/mol,60.3 °C
GAGCAACCGAAAGGTCTC (((..(((....)))))),-13.1 kcal/mol,30.1 °C
GAGCAACGAAAGTTACTC (((.(((....))).))),-26.2 kcal/mol,42.9 °C
GAGCAAGAAATTGCTC ((((((....)))))),-29.8 kcal/mol,54.8 °C
GAGCAAGGAAACTTGCTC (((((((....))))))),-40.4 kcal/mol,63.8 °C
GAGCAAGGAAACTTGTTC ((.((((....)))).)),-26.1 kcal/mol,36.2 °C
GAGCACGAAAGTGACCTC ((((((....)))..))),-15.1 kcal/mol,39.6 °C
GAGCACGAAAGTGCCCTC ((((((....)))..))),-9.48 kcal/mol,44.3 °C
GAGCACGAAAGTGGCTC ((((((....))).))),-24.2 kcal/mol,56.5 °C
GAGCACGAAAGTGTCCTC ((((((....)))..))),-12.9 kcal/mol,35.2 °C
GAGCACGGAAACATGCTC (((((.(....).))))),-35 kcal/mol,45.4 °C
GAGCACGGAAACGCGCTC ((((.((....)).)))),-42.9 kcal/mol,55.3 °C
GAGCAGGGAAACCCGCTC ((((.((....)).)))),-34.2 kcal/mol,51.4 °C
GAGCAGGGAAACTTGCTC (((((.(....).))))),-32.1 kcal/mol,49 °C
GAGCATGGAAACACGCTC ((((.((....)).)))),-35.6 kcal/mol,44 °C

Sequence,folding enthalpy [1],Tm [2]
GAGCCACGAAAGTGTCTC (((.(((....))).))),-29 kcal/mol,50 °C
GAGCCAGGAAACTGGTTC ((.((((....)))).)),-29.9 kcal/mol,49.4 °C
GAGCCCGAAAGGGGACTC ((((((....)))..))),-18.9 kcal/mol,47.8 °C
GAGCCCGAAAGGGGCCTC ((((((....)))..))),-13.5 kcal/mol,49.9 °C
GAGCCCGAAAGGGTGCTC ((((((....)))..))),-18.6 kcal/mol,52.1 °C
GAGCCCGGAAACAGGCTC (((((.(....).))))),-39.4 kcal/mol,51.5 °C
GAGCCGGGAAACCGGCCC (.(((((....))))).),-9.15 kcal/mol,48.2 °C
GAGCCTGGAAACGGGCTC (((((.(....).))))),-47.8 kcal/mol,58.9 °C
GAGCGACGAAAGTCCCTC (((.(((....))).))),-16.1 kcal/mol,43.6 °C
GAGCGACGAAAGTCCTC (((.(((....)))))),-17.1 kcal/mol,48.3 °C
GAGCGAGGAAACTCACTC (((.(((....))).))),-31 kcal/mol,42.1 °C
GAGCGCGAAAGCGGCCTC ((((((....)))..))),-11.7 kcal/mol,51.1 °C
GAGCGCGAAAGCGTCTC ((((((....))).))),-21.2 kcal/mol,61.5 °C
GAGCGCGCGAAAGCGCTC (((..(((....)))))),-12.4 kcal/mol,64.6 °C
GAGCGCGGAAACGCGCCC (.(((((....))))).),-5.64 kcal/mol,59.7 °C
GAGCGGAAACGCTC (((((....))))),-27.4 kcal/mol,69.1 °C
GAGCGGCCGAAAGGCCTC (((..(((....)))))),-6.54 kcal/mol,28 °C
GAGCGGGGAAACCCGCCC (.(((((....))))).),-8.26 kcal/mol,45.1 °C
GAGCGTGGAAACACGCCC (.(((((....))))).),-7.9 kcal/mol,47.9 °C
GAGCGTGGAAACGCGCTC (((((.(....).))))),-21.7 kcal/mol,66.7 °C
GAGCTACGAAAGTACTC (((.(((....)))))),-21.3 kcal/mol,39.1 °C
GAGCTAGAAATAGCTC ((((((....)))))),-33.6 kcal/mol,53.4 °C
GAGCTAGCGAAAGCTCTC (((..(((....)))))),-17 kcal/mol,45.3 °C

Sequence,folding enthalpy [1],Tm [2]
GAGCTCCGAAAGGACTC (((.(((....)))))),-23.6 kcal/mol,47.4 °C
GAGCTCGGAAACGAACCC (.(.(((....))).).),-4.42 kcal/mol,19.5 °C
GAGCTGGGAAACCAACTC (((.(((....))).))),-32 kcal/mol,39.9 °C
GAGCTGGGAAACCAGTTC ((.((((....)))).)),-24.4 kcal/mol,47.4 °C
GAGCTGGGAAACTGGCTC ((((..(....)..)))),-27.6 kcal/mol,46.7 °C
GAGCTTCCGAAAGGACTC (((..(((....)))))),-27.4 kcal/mol,29.2 °C
GAGCTTGGAAACAAGCTC (((((((....))))))),-35.1 kcal/mol,67.8 °C
GAGGAACCGAAAGGTCTC (((..(((....)))))),-15.4 kcal/mol,35.2 °C
GAGGAAGGAAACTTCTTC ((.((((....)))).)),-16.7 kcal/mol,33.9 °C
GAGGACCGAAAGGTCTC (((.(((....)))))),-10.9 kcal/mol,46.5 °C
GAGGACGAAAGTCGTCTC ((((((....)))..))),-28.6 kcal/mol,52.2 °C
GAGGACGAAAGTCTGCTC ((((((....)))..))),-14.4 kcal/mol,39.2 °C
GAGGACGGAAACGTTCTC (((.(((....))).))),-41.9 kcal/mol,51.6 °C
GAGGAGGGAAACTTCCTC (((((.(....).))))),-25.6 kcal/mol,41.9 °C
GAGGATGGAAACGTCCTC (((((.(....).))))),-34.9 kcal/mol,49.6 °C
GAGGCACCGAAAGGTCTC (((..(((....)))))),-11.5 kcal/mol,31.3 °C
GAGGCAGCGAAAGCTCTC (((..(((....)))))),-10.2 kcal/mol,31.8 °C
GAGGCCGAAAGGCACCTC ((((((....)))..))),-8.77 kcal/mol,40 °C
GAGGCCGAAAGGCATCTC ((((((....)))..))),-17.1 kcal/mol,68.4 °C
GAGGCCGCGAAAGCGCTC (((..(((....)))))),-12.8 kcal/mol,35 °C
GAGGCTGGAAACAACCTC ((((.((....)).)))),-29.2 kcal/mol,41.8 °C
GAGGCTGGAAACAGCCCC (.(((((....))))).),-8.68 kcal/mol,46.1 °C
